Measurements from ChEMBL document CHEMBL4814057, “4-4-(Anilinomethyl)-3-[4-(trifluoromethyl)phenyl]-1H-pyrazol-1-ylbenzoic acid derivatives as potent anti-gram-positive bacterial agents” (Eur J Med Chem, 2021).
In brackets after ≈: the same amount, converted by molar mass. Activity calls are given as the source filed them. The rule behind the calls is not given here.

Tests used:
[1] = system: Staphylococcus aureus; assay: Antimicrobial activity against methicillin-resistant Staphylococcus aureus ATCC 33592 assessed as bacterial growth inhibitions by CLSI protocol based microdilution method; assay type: functional
[2] = system: Staphylococcus aureus; assay: Antimicrobial activity against antibiotic-resistant Staphylococcus aureus BM-2312 assessed as bacterial growth inhibitions by CLSI protocol based microdilution method; assay type: functional
[3] = system: Enterococcus faecium; assay: Antimicrobial activity against vancomycin-resistant Enterococcus faecium ATCC 700221 assessed as bacterial growth inhibitions by CLSI protocol based microdilution method; assay type: functional
[4] = system: Staphylococcus aureus; assay: Antimicrobial activity against methicillin-susceptible Staphylococcus aureus ATCC 25923 assessed as bacterial growth inhibitions by CLSI protocol based microdilution method; assay type: functional
[5] = system: Bacillus subtilis; assay: Antimicrobial activity against Bacillus subtilis ATCC 6623 assessed as bacterial growth inhibitions by CLSI protocol based microdilution method; assay type: functional
Procedure, shortened: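 Broth microdilution starting at 50 µg/ml with 2-fold serial dilutions; run in triplicate.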

[6] = system: Staphylococcus aureus; assay: Antimicrobial activity against methicillin-resistant Staphylococcus aureus ATCC 700699 assessed as bacterial growth inhibitions by CLSI protocol based microdilution method; assay type: functional
[7] = system: Staphylococcus aureus; assay: Antimicrobial activity against methicillin-resistant Staphylococcus aureus ATCC 33591 assessed as bacterial growth inhibitions by CLSI protocol based microdilution method; assay type: functional
[8] = system: Enterococcus faecalis; assay: Antimicrobial activity against vancomycin-susceptible Enterococcus faecalis ATCC 29212 assessed as bacterial growth inhibitions by CLSI protocol based microdilution method
[9] = system: Staphylococcus epidermidis; assay: Antimicrobial activity against methicillin-resistant Staphylococcus epidermidis ATCC 700296 assessed as bacterial growth inhibitions by CLSI protocol based microdilution method; assay type: functional
[10] = system: Enterococcus faecium; assay: Antimicrobial activity against vancomycin-resistant Enterococcus faecium clinical isolate 1091563 by CLSI-based broth microdilution assay; assay type: functional
[11] = system: Enterococcus faecium; assay: Antimicrobial activity against vancomycin-resistant Enterococcus faecium clinical isolate 1089544 by CLSI-based broth microdilution assay; assay type: functional
[12] = system: Enterococcus faecium; assay: Antimicrobial activity against vancomycin-resistant Enterococcus faecium clinical isolate 1100440 by CLSI-based broth microdilution assay; assay type: functional
[13] = system: Enterococcus faecium; assay: Antimicrobial activity against vancomycin-resistant Enterococcus faecium clinical isolate 1088228 by CLSI-based broth microdilution assay; assay type: functional
[14] = system: Enterococcus faecium; assay: Antimicrobial activity against vancomycin-resistant Enterococcus faecium clinical isolate 1088925 by CLSI-based broth microdilution assay; assay type: functional
[15] = system: Enterococcus faecium; assay: Antimicrobial activity against vancomycin-resistant Enterococcus faecium clinical isolate 1091720 by CLSI-based broth microdilution assay; assay type: functional
[16] = system: Staphylococcus aureus; assay: Antimicrobial activity against methicillin-resistant Staphylococcus aureus clinical isolate 1088888 by CLSI-based broth microdilution assay; assay type: functional
[17] = system: Staphylococcus aureus; assay: Antimicrobial activity against methicillin-sensitive Staphylococcus aureus ATCC 29213 by CLSI-based broth microdilution assay; assay type: functional
[18] = system: Staphylococcus aureus; assay: Antimicrobial activity against methicillin-sensitive Staphylococcus aureus clinical isolate 1088626 by CLSI-based broth microdilution assay; assay type: functional
[19] = system: Staphylococcus aureus; assay: Antimicrobial activity against methicillin-resistant Staphylococcus aureus clinical isolate 1088610 by CLSI-based broth microdilution assay; assay type: functional
[20] = system: Enterococcus faecium; assay: Antimicrobial activity against vancomycin-resistant Enterococcus faecium clinical isolate 1094112 by CLSI-based broth microdilution assay; assay type: functional
[21] = system: Staphylococcus aureus; assay: Antimicrobial activity against methicillin-resistant Staphylococcus aureus clinical isolate 1089106 by CLSI-based broth microdilution assay; assay type: functional
[22] = system: Staphylococcus aureus; assay: Antimicrobial activity against methicillin-resistant Staphylococcus aureus clinical isolate 1088064 by CLSI-based broth microdilution assay; assay type: functional
[23] = system: Enterococcus faecium; assay: Antimicrobial activity against vancomycin-resistant Enterococcus faecium clinical isolate 1088168 by CLSI-based broth microdilution assay; assay type: functional
[24] = system: Enterococcus faecium; assay: Antimicrobial activity against vancomycin-resistant Enterococcus faecium clinical isolate 1091282 by CLSI-based broth microdilution assay; assay type: functional
[25] = system: Enterococcus faecium; assay: Antimicrobial activity against vancomycin-resistant Enterococcus faecium clinical isolate 1088051 by CLSI-based broth microdilution assay; assay type: functional
[26] = system: Staphylococcus aureus; assay: Antimicrobial activity against methicillin-sensitive Staphylococcus aureus clinical isolate 1088105 by CLSI-based broth microdilution assay; assay type: functional

| Compound | MIC [1] | MIC [2] [µg/mL] | MIC [3] | MIC [4] [µg/mL] | MIC [5] | MIC [6] | MIC [7] | MIC [8] | MIC [9] [µg/mL] | also measured |
| --- | --- | --- | --- | --- | --- | --- | --- | --- | --- | --- |
| O=C(O)c1ccc(-n2cc(CNc3cccc(F)c3)c(-c3ccc(C(F)(F)F)cc3)n2)cc1 | 3.12 µg/mL (≈ 6.85 µM) | 3.12 (≈ 6.85 µM) | 6.25 µg/mL (≈ 13.7 µM) | 3.12 (≈ 6.85 µM) | 1.56 µg/mL (≈ 3.43 µM) | 3.12 µg/mL (≈ 6.85 µM) | 3.12 µg/mL (≈ 6.85 µM) | 25 µg/mL (≈ 54.9 µM) | 6.25 (≈ 13.7 µM) | – |
| Cc1onc(-c2ccccc2)c1C(=O)N[C@@H]1C(=O)N2[C@@H]1SC(C)(C)[C@@H]2C(=O)O [OXACILLIN] | – | – | – | – | – | – | – | – | – | MIC [10]: > 32 µg/mL; MIC [11]: > 32 µg/mL; MIC [12]: > 32 µg/mL; MIC [13]: > 32 µg/mL; MIC [14]: > 32 µg/mL; MIC [15]: > 32 µg/mL; MIC [16]: 1 µg/mL (≈ 2.49 µM); MIC [17]: 1 µg/mL (≈ 2.49 µM); MIC [18]: 0.5 µg/mL (≈ 1.25 µM); MIC [19]: 0.5 µg/mL (≈ 1.25 µM); MIC [20]: > 32 µg/mL; MIC [21]: 1 µg/mL (≈ 2.49 µM); MIC [22]: 0.5 µg/mL (≈ 1.25 µM); MIC [23]: > 32 µg/mL; MIC [24]: > 32 µg/mL; MIC [25]: > 32 µg/mL; MIC [26]: 1 µg/mL (≈ 2.49 µM) |
| O=C(O)c1ccc(-n2cc(CNc3cc(Cl)ccc3Cl)c(-c3ccc(C(F)(F)F)cc3)n2)cc1 | 0.78 µg/mL (≈ 1.54 µM) | 0.78 (≈ 1.54 µM) | 0.78 µg/mL (≈ 1.54 µM) | 0.78 (≈ 1.54 µM) | 0.78 µg/mL (≈ 1.54 µM) | 0.78 µg/mL (≈ 1.54 µM) | 0.78 µg/mL (≈ 1.54 µM) | 3.12 µg/mL (≈ 6.16 µM) | 1.56 (≈ 3.08 µM) | – |
| O=C(O)c1ccc(-n2cc(CNc3cc(F)c(C(F)(F)F)c(F)c3)c(-c3ccc(C(F)(F)F)cc3)n2)cc1 | 1.56 µg/mL (≈ 2.88 µM) | 1.56 (≈ 2.88 µM) | 6.25 µg/mL (≈ 11.5 µM) | 1.56 (≈ 2.88 µM) | 0.78 µg/mL (≈ 1.44 µM) | 1.56 µg/mL (≈ 2.88 µM) | 1.56 µg/mL (≈ 2.88 µM) | 12.5 µg/mL (≈ 23.1 µM) | 3.12 (≈ 5.76 µM) | – |
| O=C(O)c1ccc(-n2cc(CNc3ccc(Cl)c(C(F)(F)F)c3)c(-c3ccc(C(F)(F)F)cc3)n2)cc1 | 0.78 µg/mL (≈ 1.44 µM) | 0.78 (≈ 1.44 µM) | 0.78 µg/mL (≈ 1.44 µM) | 0.78 (≈ 1.44 µM) | 0.78 µg/mL (≈ 1.44 µM) | 0.78 µg/mL (≈ 1.44 µM) | 0.78 µg/mL (≈ 1.44 µM) | 0.78 µg/mL (≈ 1.44 µM) | 0.78 (≈ 1.44 µM) | – |
| O=C(O)c1ccc(-n2cc(CNc3ccc(F)c(F)c3F)c(-c3ccc(C(F)(F)F)cc3)n2)cc1 | 1.56 µg/mL (≈ 3.17 µM) | 1.56 (≈ 3.17 µM) | 3.12 µg/mL (≈ 6.35 µM) | 1.56 (≈ 3.17 µM) | 0.78 µg/mL (≈ 1.59 µM) | 1.56 µg/mL (≈ 3.17 µM) | 1.56 µg/mL (≈ 3.17 µM) | inactive | 3.12 (≈ 6.35 µM) | – |
| O=C(O)c1ccc(-n2cc(CNc3cc(Cl)cc(C(F)(F)F)c3)c(-c3ccc(C(F)(F)F)cc3)n2)cc1 | 0.78 µg/mL (≈ 1.44 µM) | 0.78 (≈ 1.44 µM) | 0.78 µg/mL (≈ 1.44 µM) | 0.78 (≈ 1.44 µM) | 0.78 µg/mL (≈ 1.44 µM) | 0.78 µg/mL (≈ 1.44 µM) | 0.78 µg/mL (≈ 1.44 µM) | 6.25 µg/mL (≈ 11.6 µM) | 1.56 (≈ 2.89 µM) | – |
| O=C(O)c1ccc(-n2cc(CNc3ccc(C(=O)O)c(C(F)(F)F)c3)c(-c3ccc(C(F)(F)F)cc3)n2)cc1 | inactive | 50 (≈ 91 µM) | inactive | 50 (≈ 91 µM) | inactive | inactive | inactive | inactive | 50 (≈ 91 µM) | – |
